Assay results reported in ChEMBL document CHEMBL1144697, “9-cyano-1-azapaullone (cazpaullone), a glycogen synthase kinase-3 (GSK-3) inhibitor activating pancreatic beta cell protection and replication” (J Med Chem, 2008).
Active and inactive are the calls of the source. The rule behind the calls is not given here.

How the values were obtained:
SH-SY5Y = assay: Inhibition of GSK3 in human SHSY5Y cells assessed as beta-casein phosphorylation level in presence of MG132; type: cell-based; details: in the assay text read “beta-catenin” for “beta-casein”
In short: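 Nearly confluent SH-SY5Y cells in DMEM with 10% FCS were co-treated with compound across a concentration range plus 2 µM MG132, DMSO ≤1% final. Phospho-β-catenin (Ser33/Ser37/Thr41) measured by ELISA and expressed as % of cells given MG132 alone (100%).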

[1] = biological target: Glycogen synthase kinase-3 (Homo sapiens, UniProt P49840+P49841); assay: Inhibition of GSK3alpha/beta in pig brain; set-up: species or system Sus scrofa; details: target entry is the homologue from another species
[2] = biological target: Cyclin-dependent kinase 5/CDK5 activator 1 (Homo sapiens, UniProt Q00535); assay: Inhibition of recombinant CDK5/p25 expressed in Escherichia coli
Sequence of Cyclin-dependent kinase 5/CDK5 activator 1 (Q00535 whole entry): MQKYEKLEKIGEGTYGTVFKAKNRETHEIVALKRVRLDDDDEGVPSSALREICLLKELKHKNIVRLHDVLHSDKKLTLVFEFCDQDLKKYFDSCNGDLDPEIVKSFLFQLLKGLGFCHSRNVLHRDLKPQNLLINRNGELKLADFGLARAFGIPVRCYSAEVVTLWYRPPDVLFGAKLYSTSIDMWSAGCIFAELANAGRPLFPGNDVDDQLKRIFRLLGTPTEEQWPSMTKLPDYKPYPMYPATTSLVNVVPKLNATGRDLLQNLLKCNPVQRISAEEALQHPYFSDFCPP
Sequence of Cyclin-dependent kinase 5/CDK5 activator 1 (Q15078 whole entry, further chain): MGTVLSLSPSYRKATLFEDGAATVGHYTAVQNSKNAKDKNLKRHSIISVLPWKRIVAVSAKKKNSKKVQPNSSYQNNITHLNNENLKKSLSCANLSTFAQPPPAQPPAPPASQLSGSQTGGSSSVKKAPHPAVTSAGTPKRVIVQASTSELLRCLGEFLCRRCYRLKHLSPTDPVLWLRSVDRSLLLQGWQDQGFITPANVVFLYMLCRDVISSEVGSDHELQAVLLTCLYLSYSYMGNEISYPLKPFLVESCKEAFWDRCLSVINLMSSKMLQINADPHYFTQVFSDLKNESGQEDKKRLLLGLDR

[3] = Inhibition of starfish CDK1/cyclin B; set-up: species or system Asteroidea
In short: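 Kinase inhibition assays at 15 µM final ATP, run in triplicate.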

INS-1E [4] = assay: Protection against glucose and palmitate-induced toxicity in rat INS-1E cells after 24 hrs; type: functional, cell-based
In short: (§1)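 INS-1E cells treated with compound over a concentration range, with or without 0.3 mM BSA-coupled palmitate plus 25 mM glucose for 24 h. Viability/metabolic activity measured as an indirect readout of mitochondrial energy production. At least four wells per point; representative of ≥3 independent studies.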

[5] = Activation of Pax4 RNA expression in rat beta cells at 2 uM after 4 hrs relative to control; type: functional, cell-based; details: Pancreatic beta cell
In short: (§2)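 Primary rat islets exposed to compound for 4 h. Pax4 and cyclophilin B expression measured by qRT-PCR as fold change versus vehicle-treated control (set to 1). Triplicates, mean ± SD.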

[6] = Activation of cyclophilin B gene expression in rat beta cells at 2 uM after 4 hrs relative to control; type: functional, cell-based; details: Pancreatic beta cell; in short: as §2
INS-1E [7] = assay: Protection against glucose and palmitate-induced toxicity in rat INS-1E cells at 0.3 uM after 24 hrs; type: functional, cell-based; in short: as §1
INS-1E [8] = assay: Protection against glucose and palmitate-induced toxicity in rat INS-1E cells at 2 uM after 24 hrs; type: functional, cell-based; in short: as §1
INS-1E [9] = assay: Suppression of metabolic activity in rat INS-1E cells at 1 uM; type: functional, cell-based; in short: as §1
INS-1E [10] = assay: Inhibition of glucose and palmitate-induced apoptosis in rat INS-1E cells by DNA fragmentation assay; type: functional, cell-based
In short: (§3)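 INS-1E cells preincubated 1 h with compound (µM), then exposed to toxic high glucose/palmitate for 24 h. Apoptosis read as cytosolic DNA fragments or caspase activity, as fold change versus untreated control ± SD. At least four wells per point; Student's t test against glucose/palmitate alone.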

INS-1E [11] = assay: Inhibition of glucose and palmitate-induced apoptosis in rat INS-1E cells by caspase activity assay; type: functional, cell-based; in short: as §3
[12] = Inhibition of glucose and palmitate-induced apoptosis in rat INS-1E cells at 2 uM by DNA fragmentation assay; type: functional; set-up: scale not given: the % may be the effect or the level left; in short: as §3
[13] = Inhibition of glucose and palmitate-induced apoptosis in rat INS-1E cells at 2 uM by caspase activity assay; type: functional; set-up: scale not given: the % may be the effect or the level left; in short: as §3
INS-1E [14] = assay: Stimulation of rat INS-1E cell replication assessed as BrdU incorporation; type: functional, cell-based
In short: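 INS-1E cells exposed to compound at various concentrations for 24 h. Replication measured as BrdU incorporation, given as fold increase versus untreated cells ± SD. At least four wells per point, two independent studies, Student's t test.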

Pancreatic beta cell [15] = assay: Stimulation of rat primary beta cell replication at 0.5 uM; type: functional
In short: (§4)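 Isolated rat islets incubated with compound for 72 h, then disaggregated and spotted onto slides. Cells double-immunostained for C-peptide and Ki-67. Replication scored as % Ki-67+ among C-peptide+ cells, compared with untreated islets.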

Pancreatic beta cell [16] = assay: Stimulation of rat primary beta cell replication at 2 uM; type: functional; in short: as §4
[17] = Activation of Pax4 RNA expression in rat INS-1E cells at 1 uM after 4 hrs relative to control; type: functional, cell-based
In short: (§5)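 Compound added to INS-1E cells for 4 h or 24 h. Pax4 and cyclophilin B transcripts quantified by qRT-PCR. Reported as fold change versus vehicle-treated control, with the control level set to 1. Mean of triplicates ± SD.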

[18] = Activation of Pax4 RNA expression in rat INS-1E cells at 1 uM after 24 hrs relative to control; type: functional, cell-based; in short: as §5
[19] = Activation of cyclophilin B gene expression in rat INS-1E cells at 1 uM after 4 hrs relative to control; type: functional, cell-based; in short: as §5
[20] = Activation of cyclophilin B gene expression in rat INS-1E cells at 1 uM after 24 hrs relative to control; type: functional, cell-based; in short: as §5
Pancreatic beta cell [21] = assay: Stimulation of rat primary beta cell replication at 5 uM; type: functional; in short: as §4
[22] = Activation of Pax4 RNA expression in rat INS-1E cells at 10 uM after 4 hrs relative to control; type: functional, cell-based; in short: as §5
[23] = Activation of Pax4 RNA expression in rat INS-1E cells at 10 uM after 24 hrs relative to control; type: functional, cell-based; in short: as §5
[24] = Activation of cyclophilin B gene expression in rat INS-1E cells at 10 uM after 4 hrs relative to control; type: functional, cell-based; in short: as §5
[25] = Activation of cyclophilin B gene expression in rat INS-1E cells at 10 uM after 24 hrs relative to control; type: functional, cell-based; in short: as §5

O=C1Cc2c([nH]c3ccc(Br)cc23)-c2ccccc2N1 [KENPAULLONE]
Activity (SH-SY5Y): Dose-dependent effect

N#Cc1ccc2[nH]c3c(c2c1)CC(=O)Nc1ccncc1-3
IC50 [1]: 21 nM | IC50 [2]: 32 nM | IC50 [3]: 31 nM

Cn1c2c(c3ccccc31)CC(=O)Nc1cccnc1-2
IC50 [1]: 1000 nM | IC50 [2]: 3000 nM | IC50 [3]: > 10000 nM

O=C1Cc2c(oc3ccc(Br)cc23)-c2ccccc2N1
IC50 [1]: > 10000 nM | IC50 [2]: > 10000 nM | IC50 [3]: > 10000 nM

CCn1c2c(c3ccccc31)CC(=O)Nc1cccnc1-2
IC50 [1]: 13000 nM | IC50 [2]: > 10000 nM | IC50 [3]: > 10000 nM

CCn1c2c(c3ccccc31)CC(=O)Nc1ccncc1-2
IC50 [1]: 800 nM | IC50 [2]: > 10000 nM | IC50 [3]: 3800 nM

N#Cc1ccc2[nH]c3c(c2c1)CC(=O)Nc1ccc(Br)nc1-3
IC50 [1]: 3800 nM | IC50 [2]: 10000 nM

O=C1Cc2c([nH]c3ccc(I)cc23)-c2ncccc2N1
IC50 [1]: 25 nM | IC50 [2]: 6000 nM | IC50 [3]: 1000 nM | Activity (INS-1E [4]): Active

N#Cc1ccc2[nH]c3c(c2c1)CC(=O)Nc1cccnc1-3 [CAZPAULLONE]
Fold change [5]: 2.4 | Fold change [6]: 0.73 | IC50 [1]: 8 nM | IC50 [2]: 300 nM | IC50 [3]: 500 nM | Activity (SH-SY5Y): Dose-dependent effect | Activity (INS-1E [4]): Active | Activity (INS-1E [7]): Active | Activity (INS-1E [8]): Active | Activity (INS-1E [9]): Active | Activity (INS-1E [10]): Active | Activity (INS-1E [11]): Active | Activity [12]: >50% | Activity [13]: >50% | Activity (INS-1E [14]): Dose-dependent effect | Activity (Pancreatic beta cell [15]): 2.5 | Activity (Pancreatic beta cell [16]): inactive | Fold change [17]: 4.87 | Fold change [18]: 0.56 | Fold change [19]: 1.11 | Fold change [20]: 1.42

O=C1Cc2c([nH]c3ccc(Cl)cc23)-c2ncccc2N1
IC50 [1]: 63 nM | IC50 [2]: > 10000 nM | IC50 [3]: > 10000 nM

Cc1cnc(-c2cnc(NCCNc3ccc(C#N)cn3)nc2-c2ccc(Cl)cc2Cl)[nH]1 [LADUVIGLUSIB]
Activity (Pancreatic beta cell [21]): 2.5 | Fold change [22]: 0.78 | Fold change [23]: 0.76 | Fold change [24]: 1.31 | Fold change [25]: 1.12

O=C1Cc2c(n(Cc3ccccc3)c3ccccc23)-c2ncccc2N1
IC50 [1]: 2100 nM | IC50 [2]: > 10000 nM | IC50 [3]: > 10000 nM

N#Cc1cc(I)c2[nH]c3c(c2c1)CC(=O)Nc1cccnc1-3
IC50 [1]: 120 nM | IC50 [2]: 2000 nM | IC50 [3]: 410 nM

N#Cc1ccc2c(c1)-c1[nH]c3ccc(C#N)cc3c1CC(=O)N2
IC50 [1]: 28 nM | IC50 [2]: 730 nM | IC50 [3]: 120 nM

COc1ccc2[nH]c3c(c2c1)CC(=O)Nc1cccnc1-3
IC50 [1]: 800 nM | IC50 [2]: 4000 nM | IC50 [3]: 2000 nM

O=C1Cc2c([nH]c3cc(Cl)cc(Cl)c23)-c2ncccc2N1
IC50 [1]: 800 nM | IC50 [2]: 100000 nM | IC50 [3]: > 30000 nM

Cc1ccc2[nH]c3c(c2c1)CC(=O)Nc1cccnc1-3
IC50 [1]: 130 nM | IC50 [2]: > 10000 nM | IC50 [3]: 8000 nM

O=C1Cc2c(oc3ccccc23)-c2ccccc2N1
IC50 [1]: > 10000 nM | IC50 [2]: > 10000 nM | IC50 [3]: > 10000 nM
